# HCV NS3 hel inh – blocks Hepatitis C virus NS3 helicase unwinding; inhibition, % at 10.9 µM; 0.56% of 290,000 active; NS3 helicase DNA unwinding, Cy5 molecular beacon fluorescence;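 active = inhibition above the mean of all tested compounds plus 3 SD, set per campaign, cut at about 35% in these data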;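 note: 0% = DMSO wells and 100% = thioflavine S control wells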
#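 assay system = NS3 helicase fragment of HCV | buffer or medium = MOPS pH 6.5, MgCl2, DTT, Tween20, BSA | timing = 60 min unwinding reaction at 25 °C after ATP addition | signal = Cy5 beacon fluorescence read at start and 1 h | read-out basis = % inhibition of unwinding | control set = low DMSO, high thioflavine S at 110 µM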
# DNA FID counter – displaces DNA intercalator in HCV helicase counter-screen; DNA fluorescent intercalator displacement, fluorescence; inhibition, % at 7.9 µM; 0.17% of 290,000 active; AID 1845; in the data active = inhibition above about 37%;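 note: 0% = vehicle and 100% = reference compound; higher means more ethidium bromide displaced from hairpin DNA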
# MLLE-PAM2 inh – blocks PAM2 peptide binding to the PABP1 MLLE domain. P11940. GST-MLLE / FITC-PAM2 fluorescence polarization. inhibition, % at 20 µM. 0.36% of 360,000 active. AID 588489; in the data active = inhibition above about 35%, passing the limit was not always enough;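 note: plate controls were DMSO wells with GST-MLLE for no effect and wells lacking GST-MLLE protein for full effect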
# eIF4H FP inh – inhibitors of RNA binding by human eIF4H. Q15056. eIF4H fluorescence polarization binding assay. inhibition, % at 35 µM. 0.94% of 290,000 active;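 note: calls also rest on retests at 20 µM and on dose response follow-up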
# HCV core dimer – HCV core protein dimerization inhibition; TR-FRET GST/Flag-core106 dimerization, 1536-well; inhibition, % at 5 µM; 0.33% of 300,000 active;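 active = inhibition above the mean of all tested compounds plus 3 SD, set per screening campaign, cut at about 45% in these data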
#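 System: GST-tagged and Flag-tagged HCV core protein residues 1-106 / Input: core106 proteins, GST 13.5 nM and Flag 17 nM / Buffer or medium: KF-containing HEPES buffer, pH 7.45, DTT, CHAPS, BSA / Probe or stimulus: Eu-anti-GST and XL665-anti-Flag labelled anti-tag antibodies / Schedule: 4 h, 22.5 °C incubation / Technique: TR-FRET 671 and 617 nm emission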
# PABP FP inh – blocks human PABP binding to poly(A) RNA. 1% of 290,000 active. AID 2014. inhibition, % at 35 µM. fluorescence polarization. P11940;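 note: calls also rest on retests at 20 µM and on dose response follow-up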
# * = called active by the depositor; i = inactive; ? = inconclusive; . = no result given; + = active, no number. Sampled rows, rich in hits. Any-hit rate of the full collection: about 2%. Unless noted, the rule behind the calls is not given here.
SMILES,HCV NS3 hel inh,DNA FID counter,MLLE-PAM2 inh,eIF4H FP inh,HCV core dimer,PABP FP inh
Cc1cc(-n2ccnc2)n2c(nc3ccccc32)c1C#N,11,3,-20,126,1,120
Cn1nc(C(=O)O)c(=O)n(C)c1=O,.,.,40*,.,.,.
NC(=O)c1ccsc1NC(=O)CSc1n[nH]c(N)n1,.,.,-4,.,.,.
CCCCCCn1c(=O)[nH]c2nc3cc(N)c(C)cc3nc2c1=O,45*,-4,i,65,.,3.5*
NC(=O)c1ccc(NC(=O)COc2ccc(-n3cnnn3)cc2)cc1,.,.,-29,.,.,.
N#C/C(=C(/O)COC(=O)c1ccc2c(c1)OCCO2)c1nc2ccccc2[nH]1,0,-3,-36,14,58*,19
COCCNC(=O)C[C@H]1C[C@H]2c3cc(NS(=O)(=O)c4ccc(F)cc4)ccc3O[C@H]2[C@H](CO)O1,.,.,-2,.,.,.
O=C(NC(=S)N1CCCc2ccccc21)c1ccccc1,-4,4,34,3,1,16
Clc1ccc(Cn2ncc3c(N4CCN(c5ccccc5)CC4)ncnc32)cc1,.,.,-1,.,.,.
Cc1c(N=Nc2c(-c3ccc([N+](=O)[O-])cc3)[nH]n(C(N)=S)c2=O)cccc1[N+](=O)[O-],15,-5,41*,?,.,+
COc1ccc(NS(=O)(=O)c2ccc3c(c2)[C@H]2C=CC[C@H]2[C@@H](c2ccc(C(=O)O)cc2)N3)cc1,-4,21,-45,97*,23,82*
O=[N+]([O-])c1ccc(C2=NN(c3ccccc3)C(c3ccco3)C2)cc1 (stereo unspecified),22,-11,-95,104*,.,54*
CC(C)(C)C(=O)Nc1ccc(C(=O)Nc2cccc(Oc3ccc(C(=O)O)c(C(=O)O)c3)c2)cc1,19,-31,1,4,8,-2
Cn1c(SCC(=O)N2CCCC2)nc2ccccc2c1=O,-4,-8,-2,-15,0,-5
N#C/C(=C\c1ccccc1[N+](=O)[O-])C(=O)NC1CCCCC1,2,-6,55*,-1,-1,4
CCNC(=O)c1c(N)sc2c1CCCCC2,4,-10,.,62*,3,92*
Cc1cc(C(=O)N2CCCc3ccccc32)ccc1[N+](=O)[O-],-5,-10,-2,5,-2,6
CCC(C(=O)NCCCN1CCN(C)CC1)n1nc(C)n2c(cc3occc32)c1=O (stereo unspecified),-7,-9,13,1,-8,5
O=C(CSc1ccccc1F)NC(=O)NCc1ccco1,31,-2,-2,77*,23,14*
CC(C)Cc1ccc(C(C)C(=O)Nc2nccs2)cc1 (stereo unspecified),-1,-13,-4,80*,2,+
O=C(Nc1ccccc1Cl)c1ccc2ccccc2c1,2,-5,-6,-3,7,7
Cc1nonc1C(=O)N/N=C/c1ccc(O)c(O)c1,5,0,-11,5,-4,-3
N#CC(C#N)=Cc1cccn1-c1ccc(S(N)(=O)=O)cc1,3,-6,9,0.5*,2,54*
CC(/C=N/n1c(-c2ccncc2)n[nH]c1=S)=C\c1ccco1,13,-19,-3,84*,2,46*
COc1ccc(NC(=S)Nc2cccc(Cl)c2)cc1OC,0,-1,37*,4,2,18
SMILES,HCV NS3 hel inh,DNA FID counter,MLLE-PAM2 inh,eIF4H FP inh,HCV core dimer,PABP FP inh
CN(Cc1ccc(F)cc1)S(=O)(=O)c1ccc2[nH]c(=O)[nH]c2c1,.,.,5,.,.,.
O=C(NCCCCc1ccccc1)C12CN(Cc3ccccc3)CC1C(c1cccc([N+](=O)[O-])c1)=NO2 (stereo unspecified),-13,-14,4,-12,5,-5
O=C(COC(=O)CCOc1ccccc1)NCc1ccco1,8,-8,-8,94*,62*,67*
NC(=O)C1CCN(c2nc(-c3ccc(Br)cc3)cs2)CC1,2,-4,3,1,-9,-6
COc1ccc(CC(=O)NC2CCCCCC2)c(OC)c1,9,-22,1,-1,1,1
CCOC1=CC2=C(C(=O)C(Cl)=CC2=O)[C@@H]2CN(S(=O)(=O)c3ccc(C)cc3)[C@@H](c3ccccc3)[C@H]12,.,.,46*,.,.,.
O=C(NC(=S)Nc1ccc(CN2CCOCC2)cc1)c1ccc([N+](=O)[O-])cc1,-11,4,52*,-5,3,-1
Cc1ccc(NC(=O)C2CCN(S(=O)(=O)c3cc([N+](=O)[O-])ccc3Cl)CC2)nc1,.,.,7,.,.,.
Cn1c(/C=C/c2ccccc2)nc2ccccc2c1=O,18,-11,7,-5,-3,1
CN(Cc1ccccc1)S(=O)(=O)c1ccc(NC(=S)NC(=O)C(C)(C)C)cc1,18,2,36*,2,4,-1
Nc1cccn2c(-c3ccc(Cl)c(Cl)c3)cnc12,16,-4,-49,95*,16,32*
COc1ccc(NC(=O)C2(C)Cc3c(-c4ccc(N(C)C)cc4)ccnc3O2)cc1OC (stereo unspecified),.,.,6,.,.,.
CCOc1ccc(N)c(SSc2cc(OCC)ccc2N)c1,4,-14,18,2,-21,12
O=C(Nc1cccs1)Nc1c(F)c(F)c(F)c(F)c1F,8,0,43*,53,-7,15
O=C(NC(=S)N1CCCc2ccccc21)c1ccc(Br)cc1,-2,0,47*,28,-7,-2
Cc1ccc(C(=O)NN2CC(O)=C(c3nc(-c4cccc([N+](=O)[O-])c4)cs3)C2=N)cc1,3,2,8,18,54*,11
Cc1c(C(=O)NCC(c2ccco2)N2CCCC2)sc2ccccc12 (stereo unspecified),.,.,-10,.,.,.
COC(=O)Cn1ncc(N(C)Cc2ccccc2)c(Cl)c1=O,1,-6,8,-7,-10,-6
Cc1sc(NC(=S)NC(=O)C(C)(C)C)c(C(N)=O)c1C,8,-1,24,2,-21,2
Cc1ccc(-n2c(C(C)n3nc(C)c([N+](=O)[O-])c3C)n[nH]c2=S)cc1 (stereo unspecified),0,-9,-23,+,-1,52
CCOC(=O)c1c(-c2cccc(C)c2)csc1NC(=O)C1CC=CCC1C(=O)O (stereo unspecified),14,-20,15,2,2,-7
CCOC(=O)c1c(-c2ccccc2)csc1NC(=O)CSc1nncs1,4,-5,-2,-4,3,80*
CC(CCc1ccco1)NC(=O)CCc1nnc2ccc(NCc3ccc(Cl)cc3)nn12 (stereo unspecified),-3,-50,8,.,5,.
Cc1ccc(N2CCN(C(=O)c3cc(-c4ccc(F)cc4)[nH]c3C)CC2C)cc1 (stereo unspecified),-32,-40,-14,?,.,25*
O=[N+]([O-])c1ccccc1S(=O)(=O)Nc1ccc(-c2ccc3nncn3n2)cc1,.,.,12,.,-2,.
Cc1onc(-c2ccccc2Cl)c1C(=O)NCc1ccco1,21,-11,-2,95*,57*,75*

# Screening results (PubChem)
